Reference: ChEMBL document CHEMBL2157862, “A novel spirocyclic tropanyl-Δ²-isoxazoline derivative enhances citalopram and paroxetine binding to serotonin transporters as well as serotonin uptake” (Bioorg Med Chem, 2012)
Active and inactive are the calls of the source. The rule behind the calls is not given here.

Assays:
[1] = target: Sodium-dependent serotonin transporter (Rattus norvegicus) (UniProt P31652); test: Displacement of [3H]-citalopram from SERT in rat cortical membranes at 10 uM after 60 mins; format: cell membranes; details: Membrane
How it was run: (§1)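 Frozen rat cortical membranes (washed pellets) in 50 mM Tris-HCl pH 7.4 with 120 mM NaCl and 5 mM KCl, incubated with [3H]citalopram with or without compound. Nonspecific binding defined with 10 µM (S)-citalopram. Bound radioactivity measured by filtration and scintillation counting. Mean ± S.E.M. of replicates; Student's t test vs vehicle.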

[2] = target: Sodium-dependent dopamine transporter (Rattus norvegicus, UniProt P23977); test: Displacement of [3H]-WIN35428 from DAT in rat striatal membranes after 90 mins; format: cell membranes, Membrane
How it was run: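 Frozen rat striatal membranes in 50 mM Tris-HCl pH 7.4 with 120 mM NaCl and 5 mM KCl, incubated 90 min at 4 °C with 2 nM [3H]WIN 35,428. Nonspecific binding defined with 3 µM nomifensine. Stopped by rapid filtration on albumin-presoaked GF/B filters, then scintillation counting.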

[3] = target: Sodium-dependent serotonin transporter (Rattus norvegicus) (UniProt P31652); test: Increase of [3H]-citalopram binding to SERT in rat cortical membranes at 10 uM after 60 mins; format: cell membranes; details: Membrane; how it was run: as §1
[4] = target: Sodium-dependent serotonin transporter (Rattus norvegicus) (UniProt P31652); test: Increase of SERT-mediated [3H]-5HT uptake in rat brain cortex synaptosomes at 3 to 100 uM after 7 mins by scintillation counting; format: subcellular
How it was run: (§2)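 Rat cortex P2 synaptosomes from 0.32 M sucrose homogenate, resuspended in HEPES-buffered saline pH 7.4 with glucose, ascorbate and pargyline. Aliquots equal to 3 mg tissue preincubated 7 min at 35 °C with compound. Uptake then ran 5 min after adding 100 nM [3H]5-HT, stopped by filtration, and counted by scintillation. Nonspecific uptake defined with 10 µM (S)-citalopram.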

[5] = target: Sodium-dependent serotonin transporter (Rattus norvegicus) (UniProt P31652); test: Increase of [3H]-citalopram binding to SERT in rat cortical membranes at 3 to 30 uM after 60 mins; format: cell membranes; details: Membrane; how it was run: as §1
[6] = target: Sodium-dependent serotonin transporter (Rattus norvegicus) (UniProt P31652); test: Increase of [3H]-citalopram binding to SERT in rat cortical membranes after 60 mins; format: cell membranes; details: Membrane; how it was run: as §1
[7] = target: Sodium-dependent serotonin transporter (Rattus norvegicus) (UniProt P31652); test: Increase of [3H]paroxetine binding to SERT in rat cortical membranes at 10 uM after 60 mins; format: cell membranes; details: Membrane
How it was run: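 Saturation binding in rat cortical membranes (Tris-HCl 50 mM pH 7.4, 120 mM NaCl, 5 mM KCl) at varied [3H]paroxetine concentrations, with or without 10 µM compound. Specific binding by scintillation counting. Mean ± SD of 4 replicates. One-site hyperbola fit gave Bmax and Kd.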

[8] = target: Sodium-dependent serotonin transporter (Rattus norvegicus) (UniProt P31652); test: Increase of SERT-mediated [3H]-5HT uptake in rat brain cortex synaptosomes at 10 to 30 uM after 7 mins by scintillation counting; format: subcellular; how it was run: as §2
[9] = target: Sodium-dependent serotonin transporter (Rattus norvegicus) (UniProt P31652); test: Increase of SERT-mediated [3H]-5HT uptake in rat brain cortex synaptosomes at 10 uM after 7 mins by scintillation counting; format: subcellular; how it was run: as §2
[10] = target: Sodium-dependent serotonin transporter (Rattus norvegicus) (UniProt P31652); test: Increase of [3H]-citalopram binding to SERT in rat cortical membranes at 10 to 30 uM after 60 mins; format: cell membranes; details: Membrane; how it was run: as §1
[11] = target: Sodium-dependent serotonin transporter (Rattus norvegicus) (UniProt P31652); test: Increase of SERT-mediated [3H]-5HT uptake in rat brain cortex synaptosomes after 7 mins by scintillation counting; format: subcellular; how it was run: as §2
[12] = target: Sodium-dependent serotonin transporter (Rattus norvegicus, UniProt P31652); test: Displacement of [3H]-citalopram from SERT in rat cortical membranes after 60 mins; format: cell membranes, Membrane; how it was run: as §1
Chain of Sodium-dependent serotonin transporter (P31652 whole entry): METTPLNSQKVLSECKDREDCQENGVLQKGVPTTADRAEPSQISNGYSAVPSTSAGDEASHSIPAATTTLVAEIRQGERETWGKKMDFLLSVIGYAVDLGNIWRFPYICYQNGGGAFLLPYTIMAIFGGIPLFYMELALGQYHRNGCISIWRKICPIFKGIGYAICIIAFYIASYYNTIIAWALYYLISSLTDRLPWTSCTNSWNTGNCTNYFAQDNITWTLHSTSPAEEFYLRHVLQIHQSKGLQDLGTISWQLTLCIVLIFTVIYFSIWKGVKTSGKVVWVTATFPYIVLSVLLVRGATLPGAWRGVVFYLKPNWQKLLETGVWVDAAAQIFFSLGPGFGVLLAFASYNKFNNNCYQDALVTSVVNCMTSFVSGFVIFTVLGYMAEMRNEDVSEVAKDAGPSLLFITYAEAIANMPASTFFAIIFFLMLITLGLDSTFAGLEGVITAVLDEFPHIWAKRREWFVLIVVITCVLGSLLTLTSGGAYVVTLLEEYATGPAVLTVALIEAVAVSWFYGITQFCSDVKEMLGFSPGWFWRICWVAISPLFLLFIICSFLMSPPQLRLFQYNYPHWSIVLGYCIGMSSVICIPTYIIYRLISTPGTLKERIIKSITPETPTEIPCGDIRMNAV

Chain of Sodium-dependent dopamine transporter (P23977 whole entry): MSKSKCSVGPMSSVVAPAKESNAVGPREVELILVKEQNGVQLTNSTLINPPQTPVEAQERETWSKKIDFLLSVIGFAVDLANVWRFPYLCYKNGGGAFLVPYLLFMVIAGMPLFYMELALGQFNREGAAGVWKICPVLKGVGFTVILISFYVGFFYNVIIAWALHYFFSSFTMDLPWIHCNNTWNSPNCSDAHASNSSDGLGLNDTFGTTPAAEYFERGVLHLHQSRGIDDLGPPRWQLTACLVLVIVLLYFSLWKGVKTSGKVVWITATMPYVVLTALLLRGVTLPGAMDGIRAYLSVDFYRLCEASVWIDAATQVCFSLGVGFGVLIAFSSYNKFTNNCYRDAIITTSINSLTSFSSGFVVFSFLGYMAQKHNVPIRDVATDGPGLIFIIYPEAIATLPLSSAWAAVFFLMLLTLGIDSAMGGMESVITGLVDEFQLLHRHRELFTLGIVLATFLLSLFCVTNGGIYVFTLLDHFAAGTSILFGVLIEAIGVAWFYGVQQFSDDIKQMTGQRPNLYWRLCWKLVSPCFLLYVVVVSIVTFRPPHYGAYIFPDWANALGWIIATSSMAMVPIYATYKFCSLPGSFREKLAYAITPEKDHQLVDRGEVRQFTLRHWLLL
Chain of Sodium-dependent serotonin transporter (Rattus norvegicus) (P31652 whole entry): as the sequence (P31652 whole entry) above

Compound | inhibition [1] | further results
C[N+]1(C)[C@@H]2CC[C@H]1C[C@@]1(CC(Br)=NO1)C2 | inactive | 
c1ccc(COC2=NO[C@]3(C2)C[C@H]2CC[C@@H](C3)N2)cc1 | inactive | IC50 [2]: 5 µM
CCOC1=NO[C@]2(C1)C[C@H]1CC[C@@H](C2)N1C | inactive | Activity [3]: 11%; Activity [4]: Active; IC50 [2]: 5 µM; Activity [5]: Active
CCOC(=O)C1=NO[C@]2(C1)C[C@H]1CC[C@@H](C2)[N+]1(C)C | inactive | 
CN1[C@@H]2CC[C@H]1C[C@@]1(CC(=O)NO1)C2 | inactive | 
CN1O[C@]2(CC1=O)C[C@H]1CC[C@@H](C2)N1C | inactive | Activity [6]: inactive
O=C1C[C@]2(C[C@H]3CC[C@@H](C2)N3)ON1 | inactive | IC50 [2]: 5 µM
C[N+]1(C)[C@@H]2CC[C@H]1C[C@@]1(CC(OCc3ccccc3)=NO1)C2 | inactive | 
COC1=NO[C@]2(C1)C[C@H]1CC[C@@H](C2)N1 | inactive | 
C#CCOC1=NO[C@]2(C1)C[C@H]1CC[C@@H](C2)N1 | inactive | 
COC1=NO[C@]2(C1)C[C@H]1CC[C@@H](C2)N1C | inactive | Activity [6]: Dose-dependent effect; Activity [7]: Active; Activity [3]: 25%; Activity [8]: Active; Activity [9]: 30%; Activity [10]: Active; Activity [11]: Dose-dependent effect
CN1O[C@]2(CC1=O)C[C@H]1CC[C@@H](C2)N1 |  | IC50 [12]: 5 µM
CCOC1=NO[C@]2(C1)C[C@H]1CC[C@@H](C2)N1 | inactive | IC50 [2]: 5 µM
CCOC(=O)C1=NO[C@]2(C1)C[C@H]1CC[C@@H](C2)N1C | inactive | 
CN1[C@@H]2CC[C@H]1C[C@@]1(CC(CO)=NO1)C2 | inactive | 
C#CCOC1=NO[C@]2(C1)C[C@H]1CC[C@@H](C2)N1C | inactive | 
C#CCOC1=NO[C@]2(C1)C[C@H]1CC[C@@H](C2)[N+]1(C)C | inactive | 
CN1[C@@H]2CC[C@H]1C[C@@]1(CC(Br)=NO1)C2 | inactive | 
COC1=NO[C@]2(C1)C[C@H]1CC[C@@H](C2)[N+]1(C)C | inactive | 
CCOC1=NO[C@]2(C1)C[C@H]1CC[C@@H](C2)[N+]1(C)C | inactive | IC50 [2]: 5 µM
C[N+]1(C)[C@@H]2CC[C@H]1C[C@@]1(CC(CO)=NO1)C2 | inactive | 
BrC1=NO[C@]2(C1)C[C@H]1CC[C@@H](C2)N1 | inactive | 
CN1[C@@H]2CC[C@H]1C[C@@]1(CC(OCc3ccccc3)=NO1)C2 | inactive | 
